Values after ≈ are worked out from the molar mass of the structure shown. Active and inactive are the calls of the source. No cut-off for these calls is given here.
Tests used:
Plasmodium falciparum [1] = assay: Antiplasmodial activity against N-(2,6-difluorophenyl)-2-(6-(5-methyl-1,3,4-oxadiazol-2-yl)-1H-indol-1-yl)acetamide-resistant Plasmodium falciparum Dd2 harbouring ATP4 genome with 2.8 fold CNV by SYBR green staining based analysis; format: functional, organism-based
Plasmodium falciparum [2] = assay: Antimalarial activity against trophozoite stage Plasmodium falciparum 3D7 at 10 times EC50 incubated for 48 hrs by SYBR Green dye based analysis; format: functional, organism-based
Plasmodium falciparum [3] = assay: Antimalarial activity against Plasmodium falciparum NF54 infected assessed as inhibition of female gamete formation incubated for 48 hrs by automated bright field microscopic analysis; format: functional, organism-based; details: NF54, 48 h
Plasmodium falciparum [4] = assay: Antiplasmodial activity against W454-resistant population 3 Plasmodium falciparum 3D7 harboring Plasmodium falciparum ATP4 L928F mutant by LDH assay; format: functional, organism-based
[5] = biological target: T1, P-type sodium-transporting ATPase4 (Plasmodium falciparum (isolate 3D7), UniProt A0A143ZZK9); assay: Inhibition of Plasmodium falciparum 3D7 ATP4 assessed as increase in Na+ concentration in parasite cytosol measured for 60 mins; format: subcellular
T1 sequence (A0A143ZZK9 whole entry): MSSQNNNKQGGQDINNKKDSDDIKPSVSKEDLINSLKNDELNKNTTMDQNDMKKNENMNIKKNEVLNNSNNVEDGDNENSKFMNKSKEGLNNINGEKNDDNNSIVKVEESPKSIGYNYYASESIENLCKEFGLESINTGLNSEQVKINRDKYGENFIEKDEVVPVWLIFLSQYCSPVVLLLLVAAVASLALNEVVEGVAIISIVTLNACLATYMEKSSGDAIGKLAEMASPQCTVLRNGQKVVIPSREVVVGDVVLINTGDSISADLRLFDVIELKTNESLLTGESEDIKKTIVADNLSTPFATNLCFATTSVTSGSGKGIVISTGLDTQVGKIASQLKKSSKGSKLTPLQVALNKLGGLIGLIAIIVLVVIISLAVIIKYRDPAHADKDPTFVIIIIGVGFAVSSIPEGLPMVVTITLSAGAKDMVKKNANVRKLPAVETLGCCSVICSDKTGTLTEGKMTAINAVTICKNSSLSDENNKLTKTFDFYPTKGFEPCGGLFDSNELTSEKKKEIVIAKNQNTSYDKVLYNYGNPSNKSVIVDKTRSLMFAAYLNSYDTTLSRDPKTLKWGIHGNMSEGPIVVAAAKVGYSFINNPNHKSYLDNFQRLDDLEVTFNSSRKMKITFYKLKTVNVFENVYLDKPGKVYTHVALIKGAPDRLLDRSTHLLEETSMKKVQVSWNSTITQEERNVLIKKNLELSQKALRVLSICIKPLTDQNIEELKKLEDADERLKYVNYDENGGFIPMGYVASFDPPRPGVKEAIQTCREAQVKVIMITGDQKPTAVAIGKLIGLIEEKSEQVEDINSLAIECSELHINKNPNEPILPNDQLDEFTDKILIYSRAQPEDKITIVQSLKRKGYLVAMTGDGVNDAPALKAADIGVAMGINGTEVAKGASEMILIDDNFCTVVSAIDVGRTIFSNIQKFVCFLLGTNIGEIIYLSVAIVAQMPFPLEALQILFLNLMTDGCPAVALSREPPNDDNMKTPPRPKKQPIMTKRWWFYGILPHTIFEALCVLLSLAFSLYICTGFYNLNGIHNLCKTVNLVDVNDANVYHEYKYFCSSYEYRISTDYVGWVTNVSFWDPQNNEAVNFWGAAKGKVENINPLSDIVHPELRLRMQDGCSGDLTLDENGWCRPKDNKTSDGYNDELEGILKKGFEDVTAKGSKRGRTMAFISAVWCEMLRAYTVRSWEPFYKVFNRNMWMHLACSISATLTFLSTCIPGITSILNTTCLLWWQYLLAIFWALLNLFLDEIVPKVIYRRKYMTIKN

Plasmodium falciparum [6] = assay: Antimalarial activity against synchronized-ring stage Plasmodium falciparum 3D7 assessed as reduction in parasitemia at 10 times EC50 measured at 72 hrs post-treatment by LDH assay; format: functional, organism-based
Summary of the method: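 Parasite reduction ratio assay in P. falciparum 3D7 with an LDH read-out. Means and SDs were taken from three replicate experiments.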

Plasmodium falciparum [7] = assay: Antiplasmodial activity against W454-resistant population 1 Plasmodium falciparum 3D7 harboring Plasmodium falciparum ATP4 L928F mutant by LDH assay; format: functional, organism-based
Plasmodium falciparum [8] = assay: Antiplasmodial activity against multidrug-resistant Plasmodium falciparum Dd2 harboring plasmodium falciparum ATP4 G358S mutant by SYBR green staining based analysis; format: functional, organism-based
Plasmodium falciparum [9] = assay: Antiplasmodial activity against multidrug-resistant Plasmodium falciparum Dd2 harboring plasmodium falciparum ATP4 I398F/P990R/D1247Y mutant by SYBR green staining based analysis; format: functional, organism-based
[10] = biological target: T2, P-type sodium-transporting ATPase4 (Plasmodium falciparum (isolate 3D7)) (UniProt A0A143ZZK9); assay: Inhibition of Plasmodium falciparum 3D7 ATP4 assessed as increase in Na+ concentration in parasite cytosol upto 1000 nM measured for 60 mins; format: subcellular
T2 sequence (whole entry): T1 sequence (A0A143ZZK9 whole entry)

Plasmodium knowlesi = assay: Antiplasmodial activity against wild type Plasmodium knowlesi YH1 incubated for 30 hrs by SYBR staining based flow cytometry assay; format: functional, organism-based; details: YH1, 30 h
Plasmodium falciparum [11] = assay: Antiplasmodial activity against multi-drug resistant Plasmodium falciparum Dd2; format: functional, organism-based
Plasmodium falciparum [12] = assay: Antiplasmodial activity against Plasmodium falciparum 3D7 infected in human […] cells incubated for 72 hrs; format: functional, organism-based; details: 3D7, 72 h
Plasmodium falciparum [13] = assay: Antimalarial activity against Plasmodium falciparum NF54 infected assessed as inhibition of male gamete formation incubated for 48 hrs by automated bright field microscopic analysis; format: functional, organism-based; details: NF54, 48 h
Plasmodium falciparum [14] = assay: Antiplasmodial activity against N-(2,6-difluorophenyl)-2-(6-(5-methyl-1,3,4-oxadiazol-2-yl)-1H-indol-1-yl)acetamide-resistant Plasmodium falciparum Dd2 harboring plasmodium falciparum ATP4 D425E mutant by SYBR green staining based analysis; format: functional, organism-based
HepG2 [15] = assay: Cytotoxicity against human HepG2 cells; format: functional
Plasmodium falciparum [16] = assay: Antiplasmodial activity against multidrug resistant Plasmodium falciparum Cam3.1 incubated for 48 hrs by SYBR staining based fluorometer assay; format: functional, organism-based; details: Cam3.1, 48 h
Plasmodium falciparum [17] = assay: Antiplasmodial activity against W454-resistant population 2 Plasmodium falciparum 3D7 harboring Plasmodium falciparum ATP4 L928F mutant by LDH assay; format: functional, organism-based
Plasmodium falciparum [18] = assay: Antiplasmodial activity against multidrug resistant Plasmodium falciparum W2mef incubated for 48 hrs by SYBR staining based fluorometer assay; format: functional, organism-based
Plasmodium falciparum [19] = assay: Antimalarial activity against trophozoite stage Plasmodium falciparum 3D7 assessed as reduction in parasitemia at 10 times EC50 incubated for 24 hrs by SYBR Green dye based analysis; format: functional, organism-based
[20] = Aqueous solubility in PBS buffer at pH 7.4; format: physicochemical
HepG2 [21] = assay: Cytotoxicity against human HepG2 cells assessed as inhibition of cell growth incubated for 48 hrs by celltiterglo assay; format: toxicity, cell-based; details: hepg2, 48 h
Plasmodium falciparum [22] = assay: Antiplasmodial activity against N-(2,6-difluorophenyl)-2-(6-(5-methyl-1,3,4-oxadiazol-2-yl)-1H-indol-1-yl)acetamide-resistant Plasmodium falciparum Dd2 harboring plasmodium falciparum ATP4 F156L mutant by SYBR green staining based analysis; format: functional, organism-based
[23] = Metabolic stability in human liver microsome assessed as intrinsic clearance; format: ADME; details: microsomes
[24] = Lipophilicity, logD of compound at pH 7.4 by shake-flask method; format: physicochemical; details: buffer
Plasmodium falciparum [25] = assay: Antiplasmodial activity against multidrug resistant Plasmodium falciparum 7G8 incubated for 48 hrs by SYBR staining based fluorometer assay; format: functional, organism-based; details: 7G8, 48 h
[26] = biological target: T2, P-type sodium-transporting ATPase4 (Plasmodium falciparum (isolate 3D7)); assay: Inhibition of Plasmodium falciparum 3D7 ATP4 assessed as reduction in Na+-ATPase activity at 2 uM incubated for 10 mins under high [Na+] condition in absence of KAE609
[27] = biological target: T1, P-type sodium-transporting ATPase4; assay: Inhibition of Plasmodium falciparum 3D7 ATP4
Plasmodium falciparum [28] = assay: Antiplasmodial activity against wild type Plasmodium falciparum 3D7 incubated for 48 hrs; format: functional, organism-based; details: 3D7, 48 h
Plasmodium falciparum [29] = assay: Antiplasmodial activity against asexual Plasmodium falciparum 3D7 infected in human […] cells assessed as reduction in parasite growth measured for 72 hrs by LDH assay; format: functional, organism-based; details: 3D7, 72 h
[30] = Metabolic stability in rat hepatocyte […] assessed as intrinsic clearance measured per 10^6 cells; format: ADME, cell-based; details: hepatocytes
Plasmodium falciparum [31] = assay: Antiplasmodial activity against Plasmodium falciparum 3D7 infected in RBC assessed as reduction in pyrimidine-deoxyribonucleotides level at 5 nM incubated for 5 hrs by LC-MS analysis; format: functional, organism-based
Plasmodium falciparum [32] = assay: Antiplasmodial activity against Plasmodium falciparum 3D7 infected in RBC assessed as reduction in deoxycytidine monophosphate level at 5 nM incubated for 5 hrs by LC-MS analysis; format: functional, organism-based
[33] = Metabolic stability in mouse liver microsome assessed as intrinsic clearance; format: ADME; details: microsomes
Plasmodium falciparum [34] = assay: Antiplasmodial activity against Plasmodium falciparum 3D7 infected in RBC assessed as reduction in nucleotide level at 5 nM incubated for 5 hrs by LC-MS analysis; format: functional, organism-based
Plasmodium falciparum [35] = assay: Antiplasmodial activity against Plasmodium falciparum 3D7 infected in RBC assessed as reduction in deoxythymidine triphosphate level at 5 nM incubated for 5 hrs by LC-MS analysis; format: functional, organism-based
Plasmodium falciparum [36] = assay: Antiplasmodial activity against Plasmodium falciparum 3D7 infected in RBC assessed as reduction in deoxythymidine diphosphate level at 5 nM incubated for 5 hrs by LC-MS analysis; format: functional, organism-based

Compound | EC50 (Plasmodium falciparum [1]) [µM] | Activity (Plasmodium falciparum [2]) | EC50 (Plasmodium falciparum [3]) [µM] | EC50 (Plasmodium falciparum [8]) [µM] | EC50 (Plasmodium falciparum [9]) [µM] | EC50 (Plasmodium knowlesi) [µM] | EC50 (Plasmodium falciparum [11]) [µM] | EC50 (Plasmodium falciparum [12]) [µM] | EC50 (Plasmodium falciparum [13]) [µM] | EC50 (Plasmodium falciparum [14]) [µM] | EC50 (Plasmodium falciparum [16]) [µM] | EC50 (Plasmodium falciparum [18]) [µM] | solubility kinetic [20] [µM] | CC50 (HepG2 [21]) [µM] | intrinsic clearance (CLint) [23] [µL/min/mg] | logD [24] | EC50 (Plasmodium falciparum [25]) [µM] | EC50 (Plasmodium falciparum [28]) [µM] | EC50 (Plasmodium falciparum [29]) [µM] | intrinsic clearance (CLint) [30] [uL/min/10^6 cells] | other results
CCc1nnc(-c2ccc3ccn(CC(=O)Nc4cc(OC)c(OC)c(OC)c4)c3c2)o1 | 0.29 | Active | 7.2 | 1.37 | 0.238 | 0.431 | 0.32 | 0.123 | 7.4 | 0.241 | 0.381 | 0.272 |  |  |  |  |  |  |  |  | EC50 (Plasmodium falciparum [4]): 1.8 µM; IC50 [5]: ~0.4 µM; Activity (Plasmodium falciparum [6]): Active; EC50 (Plasmodium falciparum [7]): 1.94 µM; inhibition [10]: Active; CC50 (HepG2 [15]): > 40 µM; EC50 (Plasmodium falciparum [17]): 1.99 µM; Activity (Plasmodium falciparum [19]): Active
Cn1cc(-c2ccc3ccn(CC(=O)Nc4ccccc4Cl)c3c2)cn1 | 1.16 | Active |  | 1.65 | 2.51 | 0.661 | 0.385 | 0.409 |  | 0.892 | 0.476 | 0.279 | 4.1 (≈ 1.5 µg/mL) | > 40 | > 462 | 3.6 | 0.526 | 0.236 | 0.593 | 91 | EC50 (Plasmodium falciparum [22]): 0.803 µM; inhibition [26]: Active; IC50 [27]: 0.79 µM
COc1cc(NC(=O)Cn2ccc3ccc(-c4nnc(C)o4)cc32)cc(OC)c1OC |  |  | 3.4 |  |  | 0.195 | 0.099 |  | 1.5 |  | 0.124 | 0.077 | 5.1 (≈ 2.15 µg/mL) | > 40 | 42 | 2.7 | 0.165 | 0.073 | 0.2 | 8.9 | Activity (Plasmodium falciparum [31]): inactive; Activity (Plasmodium falciparum [32]): inactive; intrinsic clearance (CLint) [33]: 69 µL/min/mg; Activity (Plasmodium falciparum [34]): inactive; Activity (Plasmodium falciparum [35]): inactive; Activity (Plasmodium falciparum [36]): inactive
